An excerpt weighted towards active compounds, which were near 2.4% of everything screened.
Mdm2 ligase inh – MDM2-luciferase reporter signal enhancers, primary screen, MDM2 E3 ligase inhibitor project, cell-based, luminescence, 1536-well | E3 ubiquitin-protein ligase Mdm2 (Homo sapiens), Q00987 | cell-based MDM2 ubiquitination luciferase reporter, 2 h; 0 = plate control, 100 = twice control, blank-subtracted | signal enhancement, % at 5 µM | 0.11% of 210,000 active;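 active = signal enhancement of 30% or more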;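 note: luminescence tracks abundance of the self-degrading MDM2-luciferase fusion protein; higher signal means inhibition of MDM2 E3 ligase activity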
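Material: stable MDM2–luciferase fusion reporter cells / Quantity: 2000 cells/well / Dosing: single 5 µM compound dose, 0.2% final DMSO / Buffer or medium: DMEM / Schedule: 4 h cell settling then 2 h compound exposure, 37 °C / Detection: luminescence with SteadyLite reagent, 15 min at room temperature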
L929 necroptosis – inhibitors of zVAD-triggered necroptosis, primary screen, L929 cells | L929 zVAD necroptosis rescue, ATP luminescence, 24 h; with zVAD 60 µM | viability rescue, % at 10 µM | 0.38% of 220,000 active;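 active = activation, scaled between plate controls, above about 75%, limit read from the data; inactive = activation under that limit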
Hck Nef HTS – inhibitors of Nef-activated human Hck kinase, primary screen, biochemical, Z-Lyte FRET, 384-well, Hck-YEEI. inhibition, % at 20 µM. Tyrosine-protein kinase HCK (Homo sapiens), P08631. Recombinant Hck-YEEI plus Nef, Z-Lyte FRET kinase assay. 0.68% of 220,000 active;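 active = Hck-Nef kinase inhibition above about 50%, limit read from the data; inactive = inhibition below that limit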
Target sequence (P08631 whole entry, looked up): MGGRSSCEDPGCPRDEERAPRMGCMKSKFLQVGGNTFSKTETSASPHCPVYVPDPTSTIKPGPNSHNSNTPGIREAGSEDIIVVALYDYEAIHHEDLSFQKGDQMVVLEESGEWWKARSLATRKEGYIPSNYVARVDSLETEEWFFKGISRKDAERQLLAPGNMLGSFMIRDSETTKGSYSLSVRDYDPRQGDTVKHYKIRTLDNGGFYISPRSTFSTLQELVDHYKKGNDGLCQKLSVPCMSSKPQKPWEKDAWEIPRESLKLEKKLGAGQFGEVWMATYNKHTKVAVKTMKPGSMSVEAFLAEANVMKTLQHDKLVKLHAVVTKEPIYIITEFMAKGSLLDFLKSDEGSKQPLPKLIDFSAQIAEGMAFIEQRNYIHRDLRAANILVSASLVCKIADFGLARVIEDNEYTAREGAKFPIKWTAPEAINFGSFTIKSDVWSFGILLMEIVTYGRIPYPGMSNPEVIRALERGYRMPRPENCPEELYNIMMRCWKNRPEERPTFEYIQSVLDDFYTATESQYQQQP
Autophagy HCS – autophagy modulators in MEF cells, primary screen, imaging, high-content, MEF GFP-LC3. 0.98% of 190,000 active. calls only at 10 µM (by protocol). MEF GFP-LC3 puncta imaging; test concentration mostly 10 µM;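 active = percentage of spot-positive cells more than 3 SD above its plate mean, without a fluorescence outlier flag or 80% toxicity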
Dynein transport – inhibitors of GR-EGFP nuclear translocation, primary screen, dynein cargo transport inhibitor project, imaging, high-content, 3617.4 mouse cells | 0.47% of 220,000 active | AID 1381, 2008 | test concentration mostly 20 µM; stimulated with dexamethasone, 1 µM; active compounds read low | z-score, hits read low;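 active = plate z-score of nuclear minus cytoplasmic receptor signal below a set negative limit, without overly bright fluorescence or cell loss, cut at about -3.5 in these data, passing the limit was not always enough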;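 note: z-score of nuclear minus cytoplasmic ring GR-EGFP intensity difference per well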
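Also added: dexamethasone, 1.0 µM final. Medium: tet-free, stripped-serum medium. Detection: fixed, Hoechst-stained cells imaged at 10x for EGFP. Read-out: nuclear-to-cytoplasmic GR-EGFP distribution per well. Times: induction 48 h, compound 1 h, agonist 30 min.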
TNF necrop inh – inhibitors of TNF-alpha triggered necroptosis, primary screen, cell-based, Jurkat FADD-/-, single concentration; Jurkat FADD-/- TNF necroptosis rescue, ATP luminescence, 24 h; 0 = TNF only, 100 = no-TNF cells; activation (protection from cell death), % at 10 µM; 0.068% of 220,000 active; AID 463075, 2010;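 active = activation, meaning protection from cell death, of at least 50% relative to plate controls; inactive = activation below 50%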;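 note: necroptosis triggered by 40 ng/mL TNF-alpha added together with compound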
Each line names hits and unclear results; the compound was inactive in the other large screens; ! = a repeat was not active.

O=C(CCC(=O)NNC(=O)c1ccccc1[N+](=O)[O-])NCc1ccccc1	none
COc1ccc(Nc2nc(N)nc(CCl)n2)cc1	none (no result: Autophagy HCS)
CC(=O)Nc1ccc(S(=O)(=O)NCC(=O)NC(C)c2ccc(S(N)(=O)=O)cc2)cc1 (configuration not stated)	none (no result: Autophagy HCS)
CCC1CCCCN1S(=O)(=O)c1ccc(NC(=O)CSc2ncccc2C(=O)O)cc1 (configuration not stated)	Autophagy HCS active
CCOC(=O)c1c(NC(=O)CSc2nnc(-c3ccc(OC)cc3)o2)sc2c1CCC2	Autophagy HCS active (no result: Mdm2 ligase inh)
CCOC(=O)c1ccc(N=c2sc(C(=O)OC)cc(=O)n2CCCN2CCOCC2)cc1	Dynein transport -3.64! (no result: Autophagy HCS)
O=C(CS(=O)(=O)c1ccccc1)N1CCc2ccccc21	none
COCc1cc(=O)n2c([nH]c3ccccc32)c1C#N	Hck Nef HTS 67
COc1ccc(-c2nnn(-c3ccc(Cl)cc3Cl)c2N)cc1	none (no result: Autophagy HCS)
O=c1cc(-c2ccco2)oc2c1ccc1ccccc12	none
C=CCN1C(=O)c2cccc3c(N4CCCCC4)ccc(c23)C1=O	none
COCCNS(=O)(=O)c1ccc(-c2ccc(C)cc2)cc1	none
Cc1[nH]c2ccccc2c1/C=N/Nc1nc(Nc2ccc(F)cc2)nc(N2CCOCC2)n1	Autophagy HCS active
COc1ccc(/C=N/NC(=O)CCNc2n[nH]c(=O)[nH]c2=O)c(OC)c1	Autophagy HCS active
COc1ccc(C[C@H]2CN3C(=NC[C@@H]3C(C)C)N2C[C@H](C)NC(=O)c2ccc(C)c(Br)c2)cc1	none (no result: Mdm2 ligase inh)
Cc1ccc(C(=O)N[C@@H](C)CN2C3=NC[C@H](C(C)C)N3C[C@H]2Cc2ccc(O)cc2)cc1Br	Autophagy HCS active (no result: Mdm2 ligase inh)
CCc1nnc(NC(=O)c2cc(S(=O)(=O)N3CCCCC3)ccc2N2CCOCC2)s1	Autophagy HCS active
O=C(N/N=C/c1cccnc1)c1ccc2c(c1)OCCO2	none (no result: L929 necroptosis)
COc1ccccc1C1C(C(=O)c2sc(C)nc2C)=C(O)C(=O)N1CCN1CCOCC1 (configuration not stated)	none
COc1ccc(OC)c(C2Nc3c(Cl)ccc(C(=O)O)c3C3C=CCC32)c1 (configuration not stated)	none
COc1ccc(N2CCN(CCCNC(=O)CN3CCN(Cc4ccccc4C)C3=O)CC2)cc1	Autophagy HCS active
COc1ccc(C2(O)CCN(Cc3nnnn3Cc3ccc(C)cc3)CC2)cc1	Autophagy HCS active
COc1ccc(-c2cc(C(=O)O)c3c(C)nn(-c4ccccn4)c3n2)cc1	none
O=[N+]([O-])c1cc(Cc2ccccc2)cc(C=Nc2ccc(N3CCOCC3)cc2)c1O	none (no result: Mdm2 ligase inh)
CCN(CC)c1ccc(C(=O)O)cc1	none
Cc1cc(C)nc(N2CCCC(C(=O)NCCC3=CCCCC3)C2)n1 (configuration not stated)	none
Cc1ccc(NC(=O)N(Cc2ccc3c(c2)OCO3)Cc2cc3cc4c(cc3[nH]c2=O)OCCO4)cc1	Autophagy HCS active
COc1cccc(C(=O)Oc2c(Br)cc(Br)cc2/C=N/NC(=O)c2cc(C)[nH]n2)c1	none
COc1ccc(Nc2nc3c(C)cccc3cc2C#N)c(OC)c1	Autophagy HCS active
CCn1c(SCc2nc3ccccc3[nH]2)nnc1-c1cccs1	Autophagy HCS active
CC(C)N1C(=O)C(Cc2nc3ccccc3c(=O)n2-c2ccccc2)c2ccccc21 (configuration not stated)	none
CCCCOC(=O)Cn1c2ccc(OC)cc2c2nc3ccccc3nc21	Autophagy HCS active
COCCCN(C(=S)Nc1cc(Cl)cc(Cl)c1)C(C)c1ccccn1 (configuration not stated)	none (no result: Mdm2 ligase inh, Autophagy HCS)
O=C(OCCN1C(=O)c2cccc3c(N4CCOCC4)ccc(c23)C1=O)c1ccccc1Cl	Autophagy HCS active
Cc1cccc(NC(=S)NC(=O)/C=C/c2ccco2)n1	none
N=c1c2c(n(Cc3ccc(Br)cc3)c3c1CCC3)CCCC2	none
N#CC1=C(N)Oc2cc(N)ccc2C1c1cccnc1 (configuration not stated)	none (no result: L929 necroptosis)
CN1CC=C2C(C#N)=C(N)C(C#N)(C#N)[C@H](c3cccs3)[C@H]2C1	Autophagy HCS active
O=C(Nc1ccc(-c2nc3ccccc3s2)c(O)c1)C1=COCCO1	Hck Nef HTS 67.3
O=C(Nc1ccc(O)c(-c2nc3ccccc3s2)c1)C1=COCCO1	none
Cc1ccccc1OCc1n[nH]c(=S)n1Cc1ccccc1	Autophagy HCS active
CSCCC(C(=O)Nc1ccc2c(c1)OCO2)N1C(=O)c2ccccc2C1=O (configuration not stated)	none
COc1ccc(Nc2nc3cc(C)ccc3cc2C#N)c(OC)c1	Autophagy HCS active
COc1ccccc1N=c1oc2cc(O)ccc2cc1C(N)=O	Hck Nef HTS 140
Cc1ccc(C(=O)CSc2nnc(-c3ccco3)n2CC2CCCO2)cc1 (configuration not stated)	none
COc1ccc(NC(=O)/C(Cl)=C(/Cl)S(=O)Cc2ccccc2Cl)cn1 (configuration not stated)	Dynein transport -5
COc1ccc(OC)c(Nc2ncnc3c2cnn3-c2cccc(C)c2)c1	Autophagy HCS active (no result: L929 necroptosis)
C=CCN(CC=C)c1nc2ccccc2nc1C(C#N)C(=O)OC(C)C (configuration not stated)	none
CCN(CC)CC(C)OC(=O)c1ccccc1Cl (configuration not stated)	Autophagy HCS active
CC(C)S(=O)(=O)c1cnc(-c2cccnc2)nc1N	none (no result: Autophagy HCS)
COc1ccc(C2CCCN2C(=O)Nc2ccc(Cl)cc2)cc1OC (configuration not stated)	Autophagy HCS active
O=C1c2cccc3c(N4CCCCC4)ccc(c23)C(=O)N1CCO	Autophagy HCS active
CC1(C)CC(NC(=O)C(=O)NCCc2ccccc2)CC(C)(C)N1	none (no result: Autophagy HCS)
N#CC(C(=O)NC1CCCCC1)c1nc2ccccc2nc1N1CCN(c2ccc(F)cc2)CC1 (configuration not stated)	Autophagy HCS active
O=C(CCl)N(c1ccccc1)c1c[nH]c2ccccc12	Autophagy HCS inconclusive
CCCCNC(=O)/C(C#N)=c1\s/c(=C\c2ccccc2OC(F)F)c(=O)n1CCCOC	Autophagy HCS active

Source: PubChem BioAssay (several laboratories)
